According to ChEMBL document CHEMBL1132302, “Identification of pharmacokinetically stable 3, 10-dibromo-8-chlorobenzocycloheptapyridine farnesyl protein transferase inhibitors with potent enzyme and cellular activities” (J Med Chem, 1999):

tested on: not listed separately; assay: Area under curve was determined using 20%aqueous hydroxypropyl-beta-cyclodextrin (HPbetaCD) as vehicle. Compound was administered intravenously to nude mice at a dose of 25 mg/kg; format: ADME, organism-based; parameters: dose 25 mg/kg, route intravenous; conditions: mouse, in vivo, iv
Outline: (§1)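 Nude mice were dosed at 25 mpk, intravenously or orally as the line states, in 20% aqueous hydroxypropyl-β-cyclodextrin or 0.4% aqueous methyl cellulose. Serum was sampled over 24 h. Each time point came from sera of different animals.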

AUC [ng·h/mL] | Structure (SMILES)
13700 | O=C(CC1CCN(C(=O)c2cc[n+]([O-])cc2)CC1)N1CCC([C@H]2c3ncc(Br)cc3CCc3cc(Cl)cc(Br)c32)CC1

tested on: not listed separately; assay: Half life was administered by using 0.4% Methyl cellulose (MC) as vehicle to nude mice at a dose of 25mpk; conditions: mouse, in vivo, 25 mg/kg

half-life [min] | Structure (SMILES)
45.6 | N#CCC(=O)N1CCC(CC(=O)N2CCC([C@H]3c4ncc(Br)cc4CCc4cc(Cl)cc(Br)c43)CC2)CC1

tested on: not listed separately; assay: Area under curve was determined using 20%aqueous hydroxypropyl-beta-cyclodextrin (HPbetaCD) as vehicle. Compound was administered orally to nude mice at a dose of 25 mg/kg; format: ADME, organism-based; parameters: dose 25 mg/kg, route oral; conditions: mouse, in vivo, po; outline: as §1

AUC [ng·h/mL] | Structure (SMILES)
15700 | O=C(CC1CCN(C(=O)c2cc[n+]([O-])cc2)CC1)N1CCC([C@H]2c3ncc(Br)cc3CCc3cc(Cl)cc(Br)c32)CC1

target: T1, Protein farnesyltransferase (Homo sapiens, UniProt P49354+P49356); assay: Inhibition of [3H]FPP incorporation into His6-H-Ras-CVLS by farnesyl transferase; format: protein-complex assay; conditions: not given

IC50 [nM] | Structure (SMILES)
5.3 | O=C(CC1CCN(CC(=O)N2CCOCC2)CC1)N1CCC([C@H]2c3ncc(Br)cc3CCc3cc(Cl)cc(Br)c32)CC1
0.9 | NC(=O)CNC(=O)N1CCC(CC(=O)N2CCC([C@H]3c4ncc(Br)cc4CCc4cc(Cl)cc(Br)c43)CC2)CC1

target: T1, Protein farnesyltransferase; assay: Inhibitory activity against Hras Farnesyltransferase (FPT).; format: protein-complex assay; conditions: not given

IC50 [nM] | Structure (SMILES)
7.9 | C[C@@H](N)C(=O)N1CCC(CC(=O)N2CCC([C@H]3c4ncc(Br)cc4CCc4cc(Cl)cc(Br)c43)CC2)CC1
76.1 | O=C(CC1CCN(S(=O)(=O)c2ccccc2)CC1)N1CCC([C@H]2c3ncc(Br)cc3CCc3cc(Cl)cc(Br)c32)CC1

tested on: not listed separately; assay: Maximum concentration (Cmax) using 20%aqueous hydroxypropyl-beta-cyclodextrin (HPbetaCD) as vehicle. compound was administered orally to nude mice at a dose of 25 mg/kg; format: ADME, organism-based; parameters: dose 25 mg/kg, route oral; conditions: mouse, in vivo, po; outline: as §1

Cmax [µM] | Structure (SMILES)
9.81 | O=C(CC1CCN(C(=O)c2cc[n+]([O-])cc2)CC1)N1CCC([C@H]2c3ncc(Br)cc3CCc3cc(Cl)cc(Br)c32)CC1

target: T1, Protein farnesyltransferase; assay: Effect on Ras processing in Cos-1 monkey kidney cells expressing either H-Ras-Val 12-CVLS or H-Ras-Val12.; format: functional, cell-based, Cercopithecidae; conditions: not given
Outline: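 Ras processing was tested in Cos-1 monkey kidney cells transiently expressing H-Ras-Val12-CVLS or H-Ras-Val12. IC50 values are single-point determinations.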

IC50 [nM] | Structure (SMILES)
25 | O=C(CC1CCN(CC(=O)N2CCOCC2)CC1)N1CCC([C@H]2c3ncc(Br)cc3CCc3cc(Cl)cc(Br)c32)CC1
39 | C[C@@H](N)C(=O)N1CCC(CC(=O)N2CCC([C@H]3c4ncc(Br)cc4CCc4cc(Cl)cc(Br)c43)CC2)CC1
< 10 | N#CCC(=O)N1CCC(CC(=O)N2CCC([C@H]3c4ncc(Br)cc4CCc4cc(Cl)cc(Br)c43)CC2)CC1
25 | NC(=O)CNC(=O)N1CCC(CC(=O)N2CCC([C@H]3c4ncc(Br)cc4CCc4cc(Cl)cc(Br)c43)CC2)CC1

tested on: not listed separately; assay: Maximum concentration (Cmax) using 0.4% Methyl cellulose (MC) as vehicle. compound was administered intravenously to nude mice at a dose of 25 mg/kg; format: ADME, organism-based; parameters: dose 25 mg/kg, route intravenous; conditions: mouse, in vivo, iv; outline: as §1

Cmax [µM] | Structure (SMILES)
23.4 | N#CCC(=O)N1CCC(CC(=O)N2CCC([C@H]3c4ncc(Br)cc4CCc4cc(Cl)cc(Br)c43)CC2)CC1
19.8 | O=C(CC1CCN(C(=O)c2cc[n+]([O-])cc2)CC1)N1CCC([C@H]2c3ncc(Br)cc3CCc3cc(Cl)cc(Br)c32)CC1

tested on: not listed separately; assay: Half life was administered by using 20%aqueous hydroxypropyl-beta-cyclodextrin (HPbetaCD) as vehicle to nude mice at a dose of 25mpk,; format: ADME, organism-based; conditions: mouse, in vivo, 25 mg/kg

half-life [min] | Structure (SMILES)
72 | O=C(CC1CCN(C(=O)c2cc[n+]([O-])cc2)CC1)N1CCC([C@H]2c3ncc(Br)cc3CCc3cc(Cl)cc(Br)c32)CC1

tested on: not listed separately; assay: Area under curve was determined using 0.4% Methyl cellulose (MC) as vehicle. Compound was administered orally to nude mice at a dose of 25 mg/kg; format: ADME, organism-based; parameters: dose 25 mg/kg, route oral; conditions: mouse, in vivo, po; outline: as §1

AUC [ng·h/mL] | Structure (SMILES)
350 | N#CCC(=O)N1CCC(CC(=O)N2CCC([C@H]3c4ncc(Br)cc4CCc4cc(Cl)cc(Br)c43)CC2)CC1
2000 | O=C(CC1CCN(C(=O)c2cc[n+]([O-])cc2)CC1)N1CCC([C@H]2c3ncc(Br)cc3CCc3cc(Cl)cc(Br)c32)CC1

tested on: not listed separately; assay: Maximum concentration (Cmax) using 0.4% Methyl cellulose (MC) as vehicle. compound was administered orally to nude mice at a dose of 25 mg/kg; format: ADME, organism-based; parameters: dose 25 mg/kg, route oral; conditions: mouse, in vivo, po; outline: as §1

Cmax [µM] | Structure (SMILES)
0.33 | N#CCC(=O)N1CCC(CC(=O)N2CCC([C@H]3c4ncc(Br)cc4CCc4cc(Cl)cc(Br)c43)CC2)CC1
1.07 | O=C(CC1CCN(C(=O)c2cc[n+]([O-])cc2)CC1)N1CCC([C@H]2c3ncc(Br)cc3CCc3cc(Cl)cc(Br)c32)CC1

tested on: NIH-3T3 (Mus musculus); assay: inhibition of tumor colony formation in soft agar; conditions: not given

Structure (SMILES) | IC50 [nM]
O=C(CC1CCN(CC(=O)N2CCOCC2)CC1)N1CCC([C@H]2c3ncc(Br)cc3CCc3cc(Cl)cc(Br)c32)CC1 | 100
C[C@@H](N)C(=O)N1CCC(CC(=O)N2CCC([C@H]3c4ncc(Br)cc4CCc4cc(Cl)cc(Br)c43)CC2)CC1 | 200
NC(=O)CNC(=O)N1CCC(CC(=O)N2CCC([C@H]3c4ncc(Br)cc4CCc4cc(Cl)cc(Br)c43)CC2)CC1 | 330

tested on: not listed separately; assay: Bioavailability in mouse (nude) using 20% aqueous hydroxypropyl-beta-cyclodextrin (HPbetaCD) as vehicle 25 mg/kg; format: ADME, organism-based; conditions: nude, in vivo

bioavailability [%] | Structure (SMILES)
115 | O=C(CC1CCN(C(=O)c2cc[n+]([O-])cc2)CC1)N1CCC([C@H]2c3ncc(Br)cc3CCc3cc(Cl)cc(Br)c32)CC1

tested on: not listed separately; assay: Bioavailability in mouse (nude) (dose 0.4% Methylcellulose (MC) as vehicle 25 mg/kg); format: ADME, organism-based; conditions: in vivo

bioavailability [%] | Structure (SMILES)
8.6 | N#CCC(=O)N1CCC(CC(=O)N2CCC([C@H]3c4ncc(Br)cc4CCc4cc(Cl)cc(Br)c43)CC2)CC1
14.6 | O=C(CC1CCN(C(=O)c2cc[n+]([O-])cc2)CC1)N1CCC([C@H]2c3ncc(Br)cc3CCc3cc(Cl)cc(Br)c32)CC1

tested on: not listed separately; assay: Maximum concentration (Cmax) using 20%aqueous hydroxypropyl-beta-cyclodextrin (HPbetaCD) as vehicle. compound was administered intravenously to nude mice at a dose of 25 mg/kg; format: ADME, organism-based; parameters: dose 25 mg/kg, route intravenous; conditions: mouse, in vivo, iv; outline: as §1

Cmax [µM] | Structure (SMILES)
19.8 | O=C(CC1CCN(C(=O)c2cc[n+]([O-])cc2)CC1)N1CCC([C@H]2c3ncc(Br)cc3CCc3cc(Cl)cc(Br)c32)CC1

tested on: NIH-3T3 (Mus musculus); assay: Inhibition of tumor colony formation in soft agar; conditions: not given

Structure (SMILES) | IC50 [nM]
N#CCC(=O)N1CCC(CC(=O)N2CCC([C@H]3c4ncc(Br)cc4CCc4cc(Cl)cc(Br)c43)CC2)CC1 | 120

tested on: not listed separately; assay: Area under curve was determined using 0.4% Methyl cellulose (MC) as vehicle. Compound was administered intravenously to nude mice at a dose of 25 mg/kg; format: ADME, organism-based; parameters: dose 25 mg/kg, route intravenous; conditions: mouse, in vivo, iv; outline: as §1

AUC [ng·h/mL] | Structure (SMILES)
4090 | N#CCC(=O)N1CCC(CC(=O)N2CCC([C@H]3c4ncc(Br)cc4CCc4cc(Cl)cc(Br)c43)CC2)CC1
13700 | O=C(CC1CCN(C(=O)c2cc[n+]([O-])cc2)CC1)N1CCC([C@H]2c3ncc(Br)cc3CCc3cc(Cl)cc(Br)c32)CC1
